Experiment: Toxicity liver stage against HepG2, at 10uM
Assay type: cell-based
Set-up: test concentration 10 uM, cell line HepG2-A16-CD81EGFP
Conditions: human, HepG2-A16-CD81EGFP cells; read-out: INHIBITION
Outline: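 Uninfected HepG2-A16-CD81EGFP cells, 3 × 10^3 per well, 1536-well, plated on prespotted compound at 10 μM final, parasite-free screening media added to match infected plates; puromycin 10 μM positive, DMSO 0.5% negative; run in parallel with 48 h PbLuc assay at 37 °C, 5% CO2; viability by CellTiter-Glo luminescence, normalized to controls.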

SMILES | cytotoxicity at 10 µM
CCOCCCNC(=O)C1(C)CCC(=O)N1Cc1ccccc1F (stereo unspecified) | -5.57%
CCN(CC)CCNC(=O)CCc1c(C)nn(-c2cccc(Cl)c2)c1C | -5.34%
CC(C)CC(=O)N1CC(=O)N(Cc2ccco2)CC(O)C1 (stereo unspecified) | -8.23%
COc1c(C(N)=O)cn(C)c1-c1nc2cc(NC(C)=O)ccc2n1C | -46.5%
CN1C(=O)COc2ccc(C(=O)Cn3cnc4ccsc4c3=O)cc21 | 8.69%
CC(C)n1cc(C(=O)NCCN(C)C)c2n[nH]c(=O)c-2c1 | 9.06%
CN1CCN(CC2CC2)C(=O)C12CCN(c1nccs1)CC2 | -6.01%
CN1Cc2ccccc2CC2(CCN(c3ncccn3)CC2)C1=O | -7.42%
CN1CCN(Cc2ccco2)Cc2cccnc21 | 2.04%
COC[C@@]12CCO[C@@H]1CCN(C(=O)Cc1ccc(C)cc1)C2 | 1.47%
Oc1nnc(-c2cccs2)c2sc(N3CCCC3)nc12 | -2.73%
Cc1nn(C)c2c(=O)n(Cc3ccc(Cl)cc3)nnc12 | -3.02%
CCn1nc(C)c2nc(C(C)C)nc(NCC(=O)N3CCOCC3)c21 | 3.07%
CC(C)CC(=O)N1CCC(Nc2nc(O)cc(-c3ccsc3)n2)CC1 | 11.3%
CC(=O)N1CCCC(c2cnc(-c3c(C)nn(C)c3C)cn2)C1 (stereo unspecified) | 1.95%
CN(C)c1cncc(C2CCN(C(=O)CO)CC2)n1 | -1.37%
O=C(c1ccc(Cl)cc1)N1CCC(N2CCCOC2=O)CC1 | 11.1%
CN1CC(=O)N(C2CCCNC2)Cc2c(NC3CCC3)ncnc21 (stereo unspecified) | 3.96%
O=C(Nc1c(N2CCCC2)cccc1N1CCCC1)c1cnccn1 | -50.9%
CC(C)c1nc2n(n1)CC(Nc1ncnc3c1CCC3)CC2 (stereo unspecified) | -49.1%
CC(C#N)CN(C)Cc1cc(Cl)cc2cccnc12 (stereo unspecified) | -48.5%

SMILES | cytotoxicity at 10 µM
Cc1ccc(S(=O)(=O)CCC(=O)N(C)Cc2cnn(C)c2)cc1 | -2.9%
CC(C)c1ccc2c(c1)CCCN2C(=O)CN(C)S(C)(=O)=O | 3.78%
O=C(Nc1ccc(Cl)cn1)C1CCN(CCc2ccccn2)CC1 | -6.55%
O=C(Nc1ccc(Cl)cn1)C1CCCN(CCc2ccccn2)C1 (stereo unspecified) | 7.33%
NC(=O)C1CCN(c2cncc(-n3cccn3)n2)CC1 | 12.5%
CC(C)OCCC(=O)NCCc1csc(N2CCCC2)n1 | -12.9%
CNC(=O)NC(C)c1nc(-c2ccc(Br)cc2)no1 (stereo unspecified) | 7.71%
N#Cc1cccc(CNc2cc(CO)ccc2Cl)c1 | 11.5%
CN(C)C(=O)Cc1nc(CN2CCCC2Cn2cccn2)cs1 (stereo unspecified) | 4.79%
CCNC(=O)CN1CCN(c2cc(C)nc(-c3ccncc3)n2)CC1 | 5.63%
Cc1csc(CNCC(C)c2nc3ccccc3o2)n1 (stereo unspecified) | -15.6%
CCc1nc(C)ncc1C(=O)N1CCN(CC)c2ccccc21 | -10.1%
CCc1n[nH]c(=O)c(C(=O)N2CCOC3(CCCC3)C2)c1CC | 13.3%
COc1ccccc1NC(=O)NC1(c2noc(CN(C)C)n2)CCCC1 | -5.22%
Cc1ccccc1C(C)CC(=O)N1CC[C@H](O)C1 (stereo partly specified) | -49.7%
CN(C)C1CCN(C(=O)CCc2cc(Br)cs2)CC1 | -18%
CC(=O)N1CCC(NC(=O)c2ccc3c(c2O)OC(C)(C)C3)CC1 | 0.519%
CCc1nc(CNCC2(C(N)=O)CCOCC2)cs1 | -3.97%
CN(C)C(=O)CNC(=O)c1ccn(-c2ccc3ccccn23)n1 | 0.74%
O=C1CC[C@@H]2[C@@H](CCN2C(=O)c2ccsc2)N1CC1CC1 | -10.9%
CN(C)[C@@H]1CCN(C(=O)c2ccsc2)[C@H]1Cc1cnn(C)c1 | -6.18%

SMILES | cytotoxicity at 10 µM
CNC(C(=O)N1CCC(c2nccn2C(C)C)CC1)c1ccccc1 (stereo unspecified) | 0.258%
Oc1ccccc1N1CCN(c2ncnc3sc4c(c23)CCNC4)CC1 | 4.36%
CCCn1c(C)c(CC(=O)N(C)CCO)c2c1CC(C)(C)CC2=O | -3.64%
Cc1cc(N2CCCN3CCC[C@H]3C2)n2nc(C)c(C)c2n1 | 4.37%
COc1ccc(C(=O)N2CCOC(Cc3cccc(C(F)(F)F)c3)C2)o1 (stereo unspecified) | -0.869%
O=C1CCC2(CCCN(C(=O)c3ccoc3)C2)CN1CCc1c[nH]cn1 (stereo unspecified) | 4.54%
CC(C)N1CCCC(C(=O)N2CCN(c3cnn(C)c(=O)c3)CC2)C1 (stereo unspecified) | -3.75%
CCN(Cc1noc(C2CC2)n1)C(=O)c1onc2ccccc12 | 1.61%
CCn1c(C2CCN(C(=O)c3ccc4sc(C)nc4c3)CC2)n[nH]c1=O | -18%
CCC[C@H]1CN(c2nc(CO)cs2)C[C@@H]1NC(=O)C1CCC1 | 6.07%
CCC1(O)CCCN(c2nc(C(C)(C)C)nc3c2cnn3C)C1 (stereo unspecified) | -52.9%
Cc1cc(N(C)CCn2ccnc2C)n2nccc2n1 | 4.09%
Cc1nsc(NC(=O)N2CCCCC2CCCO)n1 (stereo unspecified) | -46.3%
CN(Cc1cc(C(C)(C)C)n[nH]1)C(=O)c1ccc2nccn2c1 | -7.01%
CC(C(=O)N1CCCN(Cc2cnn(C(C)C)c2)CC1)n1ccnc1 (stereo unspecified) | -11.8%
CS(=O)(=O)NCC1CCCN(C(=O)COCC2CC2)C1 (stereo unspecified) | 4.28%
COc1ncccc1CNC(=O)N(Cc1ccc(F)cc1F)C1CC1 | 0.139%
COCCNC(=O)CN1CCC(N2CCN(C)C2=O)CC1 | 0.621%
OC(COCc1ccccc1Cl)CN1CCC(c2ccn[nH]2)CC1 (stereo unspecified) | -15.1%
CCc1ncc2c(n1)CN(C(C)C(=O)Nc1ccc(Cl)cn1)CC2 (stereo unspecified) | -0.915%
Cc1nc(CN(C)C2CCN(Cc3nc4ccccc4n3C)C2)no1 (stereo unspecified) | -9.26%

SMILES | cytotoxicity at 10 µM
Cc1nn(C)c(C)c1C1CCCN1CC(=O)Nc1cccnc1 (stereo unspecified) | -31.7%
CC(C)c1nnc(CN2CCCC2Cn2cncn2)o1 (stereo unspecified) | -11.1%
COc1cccc(OCCNCc2c(C)nn(C)c2N(C)C)c1 | 1.25%
O=C1CCC2(CCC(NCc3cccnc3)CC2)N1Cc1ccccc1 (stereo unspecified) | -2.04%
COc1cc(N2CCCn3cnc(COC(C)C)c3C2)ncn1 | -5.3%
O=C(NCc1cccnc1)[C@H]1C[C@@H]2CCN(c3ccncn3)C[C@H]2O1 | 7.95%
O=C(CN1CC(c2nc(C3CC3)no2)C1)NCC1CCCO1 (stereo unspecified) | -6.66%
Cc1nc(CN2C[C@@H]3CCCO[C@@H]3[C@H](NC(=O)CC3CC3)C2)cs1 | 9.2%
Cc1nnc(N2C[C@H](OCc3cccnc3)[C@H]3OCCC[C@H]32)s1 | 10.8%
CN(C)C(=O)N1CCC(c2nc3ccc(N4CCCC4)cn3n2)CC1 | 3.16%
Cc1ccnc(C(=O)N2C[C@@H]3CN(S(C)(=O)=O)CCO[C@@H]3C2)c1 | -3.92%
Cc1ccc(CC(=O)N2CC[C@@H]3CN(CCN(C)C)CCO[C@@H]3C2)cc1 | 2.73%
CC(C)NC(=O)[C@H]1C[C@@H]2[C@@H](C1)OCCN2CC1CC1 | -6.13%
O=C(c1cccnc1)N1CCn2nnc(COc3cccnc3)c2C1 | 3.34%
COCCN1CCC2(CCCN(c3ncccn3)C2)C1 (stereo unspecified) | 1.36%
CNC(=O)c1ccc(CN(C(C)C)C(C)C)o1 | -1.88%
O=C(NCC1CCCCC1)N1C[C@@H]2C[C@H](C(=O)N3CCCC3)[C@H](C1)O2 | -2.48%
O=C(c1ccc2c(c1)[nH]c(=O)n2C1CCC(O)CC1)N1CCOCC1 (stereo unspecified) | -41.4%
